Screens as filed in PubChem.
Hits are enriched below; roughly 1.4% of the tested compounds scored in any of these assays.
CRFR2-BP antag – antagonists of CRF-binding protein/CRF-R2 receptor complex; HEK293 CRF-R2/CRF-BP, CRF-induced calcium fluorescence; hit rate 0.59% among 350,000; AID 588475; inhibition, % at 11.8 µM;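 active = inhibition of the ligand-induced calcium signal above about 50% at the single tested concentration, limit read from the data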
RTF Ca sens act – cardiac RTF calcium sensitization; P19429+P45379; IANBD-labeled TnC RTF fluorescence at EC20 calcium; 0% EC20 calcium, 100% full calcium; activation, % at 7.2 µM; hit rate 0.24% among 340,000; AID 493008;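 active = activation above the mean over all tested compounds plus 3 SD, cut at about 30% in these data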;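 note: rise in fluorescence read as greater calcium sensitivity of cardiac thin filaments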
DDE Tn6 FP inh – inhibitors of Tn6 peptide binding to human fibrin DD(E). Fibrin DD(E) TRITC-Tn6 fluorescence polarization displacement. AID 720509. P02675. hit rate 0.21% among 370,000. inhibition, % at 8.3 µM;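 active = inhibition above a per-campaign cutoff: mean of compounds within control limits plus 3 SD, cut at about 15% in these data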;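 note: 0% = median of all compound wells on the plate and 100% = blocking peptide control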
Target sequence (P02675 whole entry, looked up): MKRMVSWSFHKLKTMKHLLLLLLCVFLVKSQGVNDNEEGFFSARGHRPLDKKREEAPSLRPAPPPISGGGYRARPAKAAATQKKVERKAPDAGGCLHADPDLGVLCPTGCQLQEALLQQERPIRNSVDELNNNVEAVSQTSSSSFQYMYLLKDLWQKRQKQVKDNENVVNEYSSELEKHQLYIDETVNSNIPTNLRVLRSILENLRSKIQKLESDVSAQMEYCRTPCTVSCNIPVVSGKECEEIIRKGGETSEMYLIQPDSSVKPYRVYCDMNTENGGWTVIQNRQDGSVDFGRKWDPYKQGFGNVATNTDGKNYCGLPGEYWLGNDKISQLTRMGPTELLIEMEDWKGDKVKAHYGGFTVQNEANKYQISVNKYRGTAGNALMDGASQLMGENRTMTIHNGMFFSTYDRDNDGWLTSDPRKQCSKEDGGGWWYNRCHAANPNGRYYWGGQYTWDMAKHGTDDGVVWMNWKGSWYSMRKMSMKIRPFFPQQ
CRFR2-BP ag – CRF-BP/CRF-R2 complex agonism; HEK293 CRF-R2/CRF-BP, calcium dye fluorescence (FLIPR); percent of saturating CRF peptide response; activation, % at 13.2 µM; hit rate 0.46% among 350,000; AID 588473;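 active = activation of at least 50%, plus an integration ratio under a set limit after plate pattern correction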;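 note: plate controls were neutral control wells without compound for no effect and CRF at EC100 for full effect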
DDE Tn7 FP inh – DD(E)-Tn7 binding inhibition, primary FP screen. AID 720508. FP displacement of FITC-Tn7 peptide from fibrin DD(E); 0% = median of compound wells per plate. hit rate 0.13% among 370,000. inhibition, % at 8.3 µM. P02675;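 active = inhibition above the mean of compounds falling within the control limits plus 3 SD of them, cut at about 14% in these data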;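 note: 0% = plate median of compound wells and 100% = 10 µM Aha-Tn7 peptide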
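Assay system: human fibrin DD(E) protein / Input: 2 µM fibrin DD(E) / Benchmarks: high control of 10 µM Aha-Tn7 peptide / Measured by: fluorescence polarization of the labelled Tn7 tracer / Medium: Tris buffer with calcium and detergent, pH 7.8 / Timing: 10 min compound pre-incubation, 3 h probe incubation at room temperature / Repeats: one replicate per compound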
Cardiac RTF inh – cardiac RTF calcium desensitization; P19429+P45379; IANBD-labeled cardiac RTF, Ca2+ fluorescence; inhibition, % at 7.15 µM; hit rate 0.12% among 340,000;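 active = inhibition above the mean inhibition of all tested compounds plus 3 SD, cut at about 17% in these data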;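 note: assay run at fixed EC70 calcium of 1.6 mM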
* = called active by the depositor.

For C=CCOc1c(CNc2cccc(C(=O)O)c2)cccc1OC the results were CRFR2-BP antag -9, RTF Ca sens act -1, DDE Tn6 FP inh -4, CRFR2-BP ag -1, DDE Tn7 FP inh -3 and Cardiac RTF inh -9.
Cc1ccc(C(=O)NC(=S)NNC(=O)c2ccccc2O)cc1 was read as CRFR2-BP antag 12, RTF Ca sens act -6, DDE Tn6 FP inh 1, CRFR2-BP ag 90*, DDE Tn7 FP inh -7 and Cardiac RTF inh -8.
`O=C1S/C(=C/c2ccccc2)C(=O)N1CC(O)Cn1c2ccccc2c2ccccc21` (stereo not given) gave CRFR2-BP antag -26, RTF Ca sens act 12, DDE Tn6 FP inh 3, CRFR2-BP ag 1, DDE Tn7 FP inh 1 and Cardiac RTF inh -1.
Screening COc1ccc(C(=O)C2CCN(c3ncnc4sccc34)CC2)cc1 returned DDE Tn6 FP inh 3 and DDE Tn7 FP inh 3.
CC(=O)[C@@]1(O)Cc2c(O)c3c(c(O)c2[C@H](O[C@H]2C[C@H](N)[C@H](O)[C@H](C)O2)C1)C(=O)c1ccccc1C3=O was read as DDE Tn6 FP inh 198* and DDE Tn7 FP inh 51*.
Nc1c(C(=O)N2CCOCC2)sc2nc3c(cc12)CCC3 was read as CRFR2-BP antag 50*, RTF Ca sens act -2, DDE Tn6 FP inh 8, CRFR2-BP ag 4, DDE Tn7 FP inh -5 and Cardiac RTF inh -22.
`COc1ccc(C(=O)NC(=S)NNC(=O)c2ccncc2)cc1Br` gave CRFR2-BP antag -11, RTF Ca sens act -3, DDE Tn6 FP inh -1, CRFR2-BP ag 4, DDE Tn7 FP inh 0 and Cardiac RTF inh 3.
CCCCCCCCN1C(=O)[C@H](CC(=O)NCC2CCCCC2)C[C@@]2(C(=O)OC)CCCCC=C12 was read as DDE Tn6 FP inh 5 and DDE Tn7 FP inh 1.
`CCCCCCn1c(=O)c(F)cn(Cc2ccc(OC)c([N+](=O)[O-])c2)c1=O` gave CRFR2-BP antag 59*, RTF Ca sens act 2, DDE Tn6 FP inh 5, CRFR2-BP ag -2, DDE Tn7 FP inh 4 and Cardiac RTF inh -21.
`C=CCSC1=N/C(=C\c2cc(OCC)c(OC(C)=O)c([N+](=O)[O-])c2)C(=O)S1` gave CRFR2-BP antag 53*, RTF Ca sens act 1, DDE Tn6 FP inh -9, CRFR2-BP ag -1, DDE Tn7 FP inh -9 and Cardiac RTF inh 5.
For Cc1ccc(Cn2nnc3c(=O)[nH]c(C4CCN(S(=O)(=O)c5ccccc5)CC4)nc32)cc1 the results were CRFR2-BP antag 22, RTF Ca sens act -1, CRFR2-BP ag -7 and Cardiac RTF inh -3.
`Cc1cnn(-c2ccccc2)c1NC(=O)COCc1ccccc1` gave DDE Tn6 FP inh -4 and DDE Tn7 FP inh 4.
Screening CC(=O)Nc1cccc(C(=O)/C=C/c2ccc(N(C)C)cc2)c1 returned CRFR2-BP antag -219, RTF Ca sens act 73*, DDE Tn6 FP inh 2, CRFR2-BP ag 196*, DDE Tn7 FP inh -33 and Cardiac RTF inh -81.
For CN(/N=C/c1ccc(Cl)cc1Cl)c1ncc(Cl)cc1C(F)(F)F the results were CRFR2-BP antag 63*, RTF Ca sens act 3, DDE Tn6 FP inh -8, CRFR2-BP ag -1, DDE Tn7 FP inh 3 and Cardiac RTF inh 3.
For COC(=O)C[C@H]1CC[C@H]2[C@H](COc3ccc(NS(=O)(=O)c4ccccc4C)cc3C(=O)N2C)O1 the results were DDE Tn6 FP inh 3 and DDE Tn7 FP inh -12.
Cc1ccc(C(C)C)c2c1C(c1ccc3c(c1)OCO3)CC(=O)O2 (stereo not given) was read as CRFR2-BP antag -8, RTF Ca sens act -2, DDE Tn6 FP inh -3, CRFR2-BP ag 66*, DDE Tn7 FP inh 8 and Cardiac RTF inh -2.
For COc1cc2ccccc2cc1C(=O)N(CCN(C)C)c1nc2c(OC)ccc(OC)c2s1 the results were CRFR2-BP antag 72*, RTF Ca sens act 0, DDE Tn6 FP inh -1, CRFR2-BP ag 2, DDE Tn7 FP inh -6 and Cardiac RTF inh 0.
For CCCCC1OC23CCCCC2C(C#N)(C(=N)O3)C1(C#N)C#N (stereo not given) the results were CRFR2-BP antag 0, RTF Ca sens act 23, DDE Tn6 FP inh 4, CRFR2-BP ag 14, DDE Tn7 FP inh 1 and Cardiac RTF inh -38.
For COc1ccc(N=C2S/C(=C\c3ccc(OCC(=O)O)cc3)C(=O)N2CCc2c[nH]c3ccccc23)cc1 the results were CRFR2-BP antag 25, RTF Ca sens act -8, DDE Tn6 FP inh 0, CRFR2-BP ag 2, DDE Tn7 FP inh 4 and Cardiac RTF inh 5.
`O=c1c2ccccc2c(-c2cccc(C(F)(F)F)c2)nn1-c1ccccc1` gave CRFR2-BP antag 0, RTF Ca sens act -8, DDE Tn6 FP inh -8, CRFR2-BP ag 2, DDE Tn7 FP inh -1 and Cardiac RTF inh 5.
`C[C@H]1[C@@H](OC(=O)Nc2ccccc2Cl)CC[C@@]23CCCN2C(=O)CCC[C@@H]13` gave DDE Tn6 FP inh -1 and DDE Tn7 FP inh -6.
Screening COc1cccc2c1C(=O)c1c(O)c3c(c(O)c1C2=O)C[C@@](O)(C(=O)CO)C[C@@H]3O[C@H]1C[C@H](N)[C@H](O)[C@H](C)O1 returned CRFR2-BP antag -80, RTF Ca sens act 209*, DDE Tn6 FP inh active, CRFR2-BP ag 93*, DDE Tn7 FP inh 19* and Cardiac RTF inh -245.
For Nc1nc(-n2cnnc2)nn1-c1ccccc1 the results were CRFR2-BP antag -13, RTF Ca sens act -2, DDE Tn6 FP inh 2, CRFR2-BP ag -1, DDE Tn7 FP inh 5 and Cardiac RTF inh -4.
O=S1(=O)c2c(cccc2N2CCC[C@@H]2CO)O[C@@H]2CCN1C2 was read as DDE Tn6 FP inh 5 and DDE Tn7 FP inh -4.
`Cn1c(=O)oc2cc(S(=O)(=O)NCCC(=O)NCc3ccc(F)cc3)ccc21` gave CRFR2-BP antag 99*, RTF Ca sens act -9, DDE Tn6 FP inh 2, CRFR2-BP ag 2, DDE Tn7 FP inh 5 and Cardiac RTF inh -14.
Screening C=CCSc1nc2c(cc1C#N)CCC2 returned CRFR2-BP antag 18, RTF Ca sens act 1, DDE Tn6 FP inh 6, CRFR2-BP ag 1, DDE Tn7 FP inh 2 and Cardiac RTF inh -5.
For Cc1ccc(S(=O)(=O)N(C)c2ccc(C(=O)NC3CCCCC3)cc2)cc1 the results were CRFR2-BP antag -3, DDE Tn6 FP inh -5, CRFR2-BP ag 2 and DDE Tn7 FP inh -6.
`N#CC1(C#N)C(c2ccccc2)OC23CCCCC2C1(C#N)C(=N)O3` (stereo not given) gave CRFR2-BP antag -13, RTF Ca sens act 30*, DDE Tn6 FP inh -2, CRFR2-BP ag 12, DDE Tn7 FP inh 3 and Cardiac RTF inh -24.
O=C(NCc1ccccc1)C1=C[C@H](c2ccccc2)C[C@H](OCc2ccc(CO)cc2)O1 was read as CRFR2-BP antag 83*, RTF Ca sens act -9, DDE Tn6 FP inh -1, CRFR2-BP ag 0, DDE Tn7 FP inh 5 and Cardiac RTF inh -3.
